# From ChEMBL document CHEMBL5154735, “Interaction of A3 adenosine receptor ligands with the human multidrug transporter ABCG2” (Eur J Med Chem, 2022)
# Assays:
# ABCG2 [1] = target: T1, ABCG2 (Homo sapiens, UniProt Q9UNQ0); assay: Inhibition of human ABCG2 in human R5 cells assessed as inhibition of mitoxantrone efflux at 10 uM measured by flow cytometric analysis relative to control; type: cell-based; details: probe mitoxantrone
# T1 sequence (Q9UNQ0 whole entry): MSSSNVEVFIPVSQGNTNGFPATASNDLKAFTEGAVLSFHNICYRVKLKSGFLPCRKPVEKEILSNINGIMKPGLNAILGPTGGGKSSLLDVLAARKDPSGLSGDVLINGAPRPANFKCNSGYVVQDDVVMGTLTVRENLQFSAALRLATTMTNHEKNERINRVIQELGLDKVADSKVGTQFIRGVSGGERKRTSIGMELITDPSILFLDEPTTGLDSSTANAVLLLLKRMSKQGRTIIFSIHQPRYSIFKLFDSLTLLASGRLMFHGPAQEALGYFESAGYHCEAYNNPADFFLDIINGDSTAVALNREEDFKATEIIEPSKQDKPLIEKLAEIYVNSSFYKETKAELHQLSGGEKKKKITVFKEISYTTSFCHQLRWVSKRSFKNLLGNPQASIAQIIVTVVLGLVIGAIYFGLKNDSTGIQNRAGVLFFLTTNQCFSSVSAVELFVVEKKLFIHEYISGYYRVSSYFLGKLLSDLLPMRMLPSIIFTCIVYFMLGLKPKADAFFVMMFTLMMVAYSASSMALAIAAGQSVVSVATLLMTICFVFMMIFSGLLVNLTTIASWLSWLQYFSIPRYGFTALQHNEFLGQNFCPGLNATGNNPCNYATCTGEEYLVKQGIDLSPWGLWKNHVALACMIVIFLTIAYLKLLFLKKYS
# Method in brief: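 HEK293 cells transfected with full-length ABCG2 (R-5) or empty pcDNA vector, grown in MEM with 10% FBS and 2 mg/ml G418. Cells incubated in IMDM with 5% FBS, 5 μM mitoxantrone (final) ± compound, 37°C for 45 min. Washed in cold IMDM, resuspended in cold PBS with 1% BSA, read by flow cytometry.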
# ABCG2 [2] = target: T1, ABCG2; assay: Activation of human ABCG2-mediated ATPase activity preincubated for 2 mins followed by ATP addition at 2.5 uM and measured after 20 mins by colorimetric assay relative to control; details: read-out: Activity
# Method in brief: (§1)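 Total membrane vesicles from High-Five insect cells expressing human ABCG2 (hypotonic lysis, differential centrifugation), 10 μg protein/tube, in MES-Tris pH 6.8 buffer with KCl, MgCl2, NaN3, EGTA, ouabain, DTT. Compound in DMSO added ± sodium orthovanadate (0.3 mM), DMSO control. Preincubated 2 min at 37°C, then 5 mM ATP, 20 min. SDS stop, Pi measured colorimetrically. Three independent experiments in duplicate, mean ± SE.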
# [3] = target: T2, Broad substrate specificity ATP-binding cassette transporter ABCG2 (Homo sapiens, UniProt Q9UNQ0); assay: Activation of human ABCG2-mediated ATPase activity preincubated for 2 mins followed by ATP addition and measured after 20 mins by colorimetric assay; method in brief: as §1
# T2 sequence (Q9UNQ0 whole entry): T1 sequence (Q9UNQ0 whole entry)
# ABCG2 [4] = target: T1, ABCG2; assay: Effect on human ABCG2 transporter preincubated for 2 mins followed by ATP addition assessed as basal ATPase activity at 100 nM and measured after 20 mins by colorimetric assay relative to control; details: read-out: Activity; method in brief: as §1
# ABCG2 [5] = target: T1, ABCG2; assay: Activation of human ABCG2-mediated ATPase activity preincubated for 2 mins followed by ATP addition at 2.5 M and measured after 20 mins by colorimetric assay relative to control; parameters: dose or concentration left out as unconfirmed; details: read-out: Activity; method in brief: as §1
# ABCG2 [6] = target: T1, ABCG2; assay: Activation of human ABCG2-mediated ATPase activity preincubated for 2 mins followed by ATP addition at 10 M and measured after 20 mins by colorimetric assay relative to control; parameters: dose or concentration left out as unconfirmed; details: read-out: Activity; method in brief: as §1
# ABCG2 [7] = target: T1, ABCG2; assay: Activation of human ABCG2-mediated ATPase activity preincubated for 2 mins followed by ATP addition at 100 nM and measured after 20 mins by colorimetric assay relative to control; details: read-out: Activity; method in brief: as §1
# Adenosine receptor A3 = target: T3, Adenosine receptor A3 (Homo sapiens, UniProt P0DMS8); assay: Binding affinity towards human adenosine A3 receptor
# T3 sequence (P0DMS8 whole entry): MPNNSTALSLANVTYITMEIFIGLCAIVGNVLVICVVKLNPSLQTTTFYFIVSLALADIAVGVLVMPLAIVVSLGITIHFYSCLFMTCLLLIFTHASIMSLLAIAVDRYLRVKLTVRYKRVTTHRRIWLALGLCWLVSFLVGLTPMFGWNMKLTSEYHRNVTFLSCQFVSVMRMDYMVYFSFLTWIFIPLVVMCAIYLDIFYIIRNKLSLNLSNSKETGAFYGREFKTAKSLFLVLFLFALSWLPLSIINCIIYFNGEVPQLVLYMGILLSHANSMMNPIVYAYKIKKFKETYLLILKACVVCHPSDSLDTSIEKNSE
Compound,"activity at 20 min, 0.1 µM (ABCG2 [4]) [%]","activity at 20 min, 0.1 µM (ABCG2 [7]) [%]",other results
"CNC(=O)C12CC1[C@@H](n1cnc3c(N[C@@H]4C[C@H]4c4ccc(F)c(F)c4)nc(C#Cc4cccc(F)c4)nc31)[C@H](O)[C@@H]2O (single isomer, unassigned)",–,–,"inhibition at 10 µM (ABCG2 [1]): 97.4%; activity at 20 min, 2.5 µM (ABCG2 [2]): 74.8%; EC50 [3]: 0.013 µM"
"CCOC(=O)C12CC1[C@@H](n1ccc3c(NC)nc(I)nc31)[C@H](O)[C@@H]2O (single isomer, unassigned)",≤ 30,–,–
"CCOC(=O)C12CC1[C@@H](n1cnc3c(NC)cc(C#Cc4ccc(Cl)s4)nc31)[C@H](O)[C@@H]2O (single isomer, unassigned)",≤ 30,–,–
"CCCCOC(=O)C12CC1[C@@H](n1cnc3c(NC)nc(C#Cc4ccc(Cl)s4)nc31)[C@H](O)[C@@H]2O (single isomer, unassigned)",≤ 30,–,–
"CNC(=O)C12CC1[C@@H](n1cnc3c(NCc4cccc(Cl)c4)nc(C#Cc4ccc(Cl)s4)nc31)[C@H](O)[C@@H]2O (single isomer, unassigned)",–,–,activity at 20 min (ABCG2 [5]): 97.5%; activity at 20 min (ABCG2 [6]): 92.9%
"CNC(=O)C12CC1[C@@H](n1cnc3c(NC)nc(C#Cc4ccc(Cl)s4)nc31)[C@H](O)[C@@H]2O (single isomer, unassigned)",–,–,activity at 20 min (ABCG2 [5]): 59.2%
"CCOC(=O)C12CC1[C@@H](n1ccc3c(NC4CC4)nc(C#Cc4ccccc4)nc31)[C@H](O)[C@@H]2O (single isomer, unassigned)",≤ 30,–,–
"CCOC(=O)C12CC1[C@@H](n1ccc3c(NC)nc(C#Cc4ccccc4)nc31)[C@H](O)[C@@H]2O (single isomer, unassigned)",≤ 30,–,–
"CNc1nc(C#Cc2ccc(Cl)s2)nc2c1ncn2[C@@H]1C2CC2(C(=O)OC)[C@@H](O)[C@H]1O (single isomer, unassigned)",–,–,activity at 20 min (ABCG2 [5]): 89.1%; activity at 20 min (ABCG2 [6]): 79%
"CCCOC(=O)C12CC1[C@@H](n1cnc3c(NC)nc(C#Cc4ccc(Cl)s4)nc31)[C@H](O)[C@@H]2O (single isomer, unassigned)",–,33.9,–
"CNc1nc(C#Cc2ccc(Cl)s2)nc2c1ncn2[C@@H]1C2CC2(C(=O)Oc2ccccc2)[C@@H](O)[C@H]1O (single isomer, unassigned)",–,50.3,–
"CCOC(=O)C12CC1[C@@H](n1ccc3c(NCCCc4ccc(OC)c(O)c4)nc(C#Cc4ccccc4)nc31)[C@H](O)[C@@H]2O (single isomer, unassigned)",–,55.9,Ki (Adenosine receptor A3): ≥ 0.099 µM
"CCOC(=O)C12CC1[C@@H](n1cnc3c(NCCc4ccc(OC)c(O)c4)nc(C#Cc4ccc(Cl)s4)nc31)[C@H](O)[C@@H]2O (single isomer, unassigned)",–,64.3,–
"CCCNc1nc(C#Cc2ccc(Cl)s2)nc2c1ncn2[C@@H]1C2CC2(C(=O)NC)[C@@H](O)[C@H]1O (single isomer, unassigned)",–,–,activity at 20 min (ABCG2 [5]): 77.9%; activity at 20 min (ABCG2 [6]): 40%
"CCOC(=O)C12CC1[C@@H](n1ccc3c(NCCCc4ccccc4)nc(C#Cc4ccc(Cl)s4)nc31)[C@H](O)[C@@H]2O (single isomer, unassigned)",–,45.5,–
"CCOC(=O)C12CC1[C@@H](n1ccc3c(NC)nc(C#Cc4ccc(Cl)s4)nc31)[C@H](O)[C@@H]2O (single isomer, unassigned)",–,41,–
"CNc1nc(C#Cc2ccc(Cl)s2)nc2c1ncn2[C@@H]1C2CC2(C(=O)OCCC2CCCCC2)[C@@H](O)[C@H]1O (single isomer, unassigned)",≤ 30,–,–
"CNc1nc(C#Cc2ccc(Cl)s2)nc2c1ncn2[C@@H]1C2CC2(C(=O)OC(C)C)[C@@H](O)[C@H]1O (single isomer, unassigned)",≤ 30,–,–
"CNc1nc(C#Cc2ccc(Cl)s2)nc2c1ncn2[C@@H]1C2CC2(C(=O)OCCC(C)C)[C@@H](O)[C@H]1O (single isomer, unassigned)",≤ 30,–,–
CNC(=O)[C@H]1O[C@@H](n2cnc3c(NCc4cccc(I)c4)nc(Cl)nc32)[C@H](O)[C@@H]1O [NAMODENOSON],–,–,activity at 20 min (ABCG2 [5]): 101%; activity at 20 min (ABCG2 [6]): 69.9%; EC50 [3]: 1.42 µM
